The text below walks through data of ChEMBL document CHEMBL1123363, “(5-Amino-1,3-dimethyl-1H-pyrazol-4-yl)(2-fluorophenyl)methanones . A series of novel potential antipsychotic agents” (J Med Chem, 1986).

The target of one experiment is T1, Adenosine receptor A1 (Rattus norvegicus, UniProt P25099).
T1 sequence (P25099 whole entry): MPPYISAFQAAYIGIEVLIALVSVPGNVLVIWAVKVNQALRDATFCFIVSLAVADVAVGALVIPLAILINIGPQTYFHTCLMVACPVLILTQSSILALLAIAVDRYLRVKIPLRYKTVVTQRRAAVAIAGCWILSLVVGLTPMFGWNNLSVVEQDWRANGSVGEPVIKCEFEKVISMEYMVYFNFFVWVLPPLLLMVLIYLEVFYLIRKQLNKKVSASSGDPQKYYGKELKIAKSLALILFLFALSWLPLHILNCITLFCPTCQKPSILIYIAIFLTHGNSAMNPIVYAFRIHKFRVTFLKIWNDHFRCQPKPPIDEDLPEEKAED
The experiment in a line: Binding affinity towards adenosine A1 receptor using [3H]- CHA. The essentials:
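Adenosine A1 binding in membranes of rat whole brain minus brain stem and cerebellum (male Long-Evans, 150–250 g), using [3H]-CHA at 1.0 nM final. Theophylline at 1 mM final was the reference. IC50 from four or five concentrations by nonlinear fit.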

Experiment [1] can be described thus: Displacement of [3H]flunitrazepam from rat brain GABA-A benzodiazepine receptor.
The target in another experiment is Dopamine receptor. In words: Binding affinity for dopamine receptor in rat striatal membrane using [3H]haloperidol as radioligand. The class given is cell membranes, Striatum. The essentials:
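Nonspecific binding defined with (+)-butaclamol at 0.1 μM final. IC50 fitted by nonlinear curve fit from four or five concentrations in triplicate.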

The species named for experiment [2] is Mus musculus. In words: Ability to inhibit locomotor activity using ataxia test. The class given is functional. Particulars: read-out: MED. In outline: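 Male Swiss–Webster mice (20–30 g, unfasted), nine per dose in groups of three, dosed ip in 0.2% methocel (dose as parent compound) 1 h before testing. Ataxia was scored first on an inverted screen over 60 s as % of mice falling. […] ED50 from at least three doses.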

The target of experiment [3] is T2, Adrenergic receptor alpha-1 (Rattus norvegicus, UniProt P15823+P23944+P43140).
T2 sequence (P15823 whole entry): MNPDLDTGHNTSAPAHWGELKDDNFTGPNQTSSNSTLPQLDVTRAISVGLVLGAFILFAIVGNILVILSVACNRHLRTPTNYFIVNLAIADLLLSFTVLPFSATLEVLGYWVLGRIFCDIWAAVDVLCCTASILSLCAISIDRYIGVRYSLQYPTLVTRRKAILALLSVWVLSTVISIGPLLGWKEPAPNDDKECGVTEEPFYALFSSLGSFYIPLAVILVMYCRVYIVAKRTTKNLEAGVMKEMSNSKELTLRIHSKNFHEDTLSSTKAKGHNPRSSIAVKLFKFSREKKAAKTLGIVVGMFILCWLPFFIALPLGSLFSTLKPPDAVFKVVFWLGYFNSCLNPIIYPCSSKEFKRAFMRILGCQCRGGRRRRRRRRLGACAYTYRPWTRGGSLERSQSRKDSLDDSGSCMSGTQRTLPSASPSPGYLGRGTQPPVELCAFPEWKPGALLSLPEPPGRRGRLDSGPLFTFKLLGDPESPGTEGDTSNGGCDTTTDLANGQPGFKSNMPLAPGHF
T2 sequence (P23944 whole entry): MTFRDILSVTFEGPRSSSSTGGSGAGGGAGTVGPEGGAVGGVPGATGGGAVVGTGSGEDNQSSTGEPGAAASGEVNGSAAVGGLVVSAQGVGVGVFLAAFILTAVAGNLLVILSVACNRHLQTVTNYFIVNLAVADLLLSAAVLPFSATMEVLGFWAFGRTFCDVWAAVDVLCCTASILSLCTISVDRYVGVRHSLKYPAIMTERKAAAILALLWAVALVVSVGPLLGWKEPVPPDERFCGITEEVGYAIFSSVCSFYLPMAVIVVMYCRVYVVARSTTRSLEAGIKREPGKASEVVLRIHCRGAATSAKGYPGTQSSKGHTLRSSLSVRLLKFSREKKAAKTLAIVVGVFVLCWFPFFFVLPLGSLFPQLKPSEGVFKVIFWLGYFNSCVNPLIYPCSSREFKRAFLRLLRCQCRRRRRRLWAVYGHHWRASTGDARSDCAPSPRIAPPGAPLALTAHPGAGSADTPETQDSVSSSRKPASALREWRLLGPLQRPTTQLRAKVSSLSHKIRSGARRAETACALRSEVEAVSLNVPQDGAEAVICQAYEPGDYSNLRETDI
T2 sequence (P43140 whole entry): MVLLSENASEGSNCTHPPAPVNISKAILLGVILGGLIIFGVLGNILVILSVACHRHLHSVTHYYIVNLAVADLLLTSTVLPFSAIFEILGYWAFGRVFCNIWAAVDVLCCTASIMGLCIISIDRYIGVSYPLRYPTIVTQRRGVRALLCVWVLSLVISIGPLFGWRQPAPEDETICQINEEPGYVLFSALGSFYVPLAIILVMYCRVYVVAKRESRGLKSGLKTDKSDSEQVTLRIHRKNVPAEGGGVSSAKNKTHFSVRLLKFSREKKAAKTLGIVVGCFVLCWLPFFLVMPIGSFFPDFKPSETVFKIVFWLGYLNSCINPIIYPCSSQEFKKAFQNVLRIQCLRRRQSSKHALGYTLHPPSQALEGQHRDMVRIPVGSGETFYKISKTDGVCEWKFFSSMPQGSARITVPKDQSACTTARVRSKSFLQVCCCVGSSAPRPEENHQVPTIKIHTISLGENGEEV

A short description of experiment [4]: Extrapyramidal side effect test in cebus monkey. The format is functional. Conditions: read-out: MED. The essentials: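 Groups of three to six were then dosed by gavage and observed hourly for 6–8 h for dystonia or dyskinesia. Any unequivocal sign counted as a positive response. Minimal effective dose was determined in at least three animals.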
For experiment [5], the system named is Mus musculus. In words: Inhibition of apomorphine-induced climbing in mice after intraperitoneal administration. The class given is functional. Particulars: ip. The essentials:
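Male Swiss–Webster mice (25–35 g), ten per dose, were acclimated 30 min in cylindrical cages and then dosed ip. One hour later they received apomorphine 3 mg/kg sc. Climbing was scored in 30-s tests every 5 min for 30 min, starting 15 min after apomorphine. ED50 from at least three doses by nonlinear regression.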

In experiment [6] the test system is Rattus norvegicus. The experiment in a line: Compound was tested for serum prolactin assay method in rats at 100 mg/kg dose after peroral administration. The class given is functional. Particulars: route oral. In outline:
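Seven-week-old male Sprague–Dawley rats, five per group, were dosed orally and killed by decapitation 1 h later. Serum prolactin from trunk blood was measured by radioimmunoassay with [125I]-PRL and expressed as % of control (mean ± SEM).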

A short description of experiment [7]: Inhibition of sidman avoidance in squirrel monkeys after peroral administration. The format is functional. Conditions: po. In outline:
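Mature squirrel monkeys, trained on a modified Sidman avoidance lever schedule, were dosed orally and tested in 6-h sessions. Inhibition was expressed as % of each animal's own nondrug responding. At least three doses were given to four animals, with sessions at least 1 week apart. ED50 from nonlinear regression.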

Experiment [8] has as its system Rattus norvegicus. The experiment in a line: Compound was tested for its affect on the accumulation of the dopamine metabolite homovanillic acid (HAV) in the rat striatum at 25 mg/kg dose after peroral administration. The format is functional. Conditions: route oral. In outline:
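Male Long–Evans rats were dosed orally and decapitated 2 h later. Striatal HVA was isolated on Sephadex G-10 and measured spectrofluorometrically, expressed as % control ± SEM.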

Take `Cc1nn(C)c(N)c1C(=O)c1ccccc1F`: the IC50 (on Adenosine receptor A1; in [1]; on Dopamine receptor; in [3]) was above 10 µM throughout. The minimal effective dose in the experiment filed under Mus musculus [2] was below 10 mg/kg.

`CCN(CC)CC(=O)Nc1c(C(=O)c2ccccc2F)c(C)nn1C`: the IC50 (at Adenosine receptor A1; in experiment [1]) was above 10 µM throughout. Moreover, the minimal effective dose in experiment [4] is above 100 mg/kg; in the experiment listed under Mus musculus [2], 30 mg/kg. Moreover, the ED50 is above 100 mg/kg in the experiment with Mus musculus [5] and 15.6 mg/kg in experiment [7]. Further, the results for the Control in the experiment with Rattus norvegicus [6] and with Rattus norvegicus [8] were 21.8% and 114.9%, respectively.

With `Cc1nn(C)c(NC(=O)CNCCCN2CCCCC2C)c1C(=O)c1ccccc1F` (configuration not stated), the IC50 (in experiment [1]; on Dopamine receptor; in experiment [3]) was above 10 µM each time. The minimal effective dose in experiment [4] was above 200 mg/kg; in the experiment listed under Mus musculus [2], 30 mg/kg. The ED50 with Mus musculus [5] is above 100 mg/kg; in experiment [7], 12.7 mg/kg. Further, the results for the Control in the experiment on Rattus norvegicus [6] and with Rattus norvegicus [8] were 51% and 95.8%, respectively.

As usually defined, the IC50 is the concentration at which inhibition is half-maximal. A word on the ED50: it is the midpoint of the dose-response relation.
